Screening results deposited in PubChem by several laboratories.
ABHD5 PLIN5 PPI = ABHD5-PLIN5 protein interaction inhibition. Split G. princeps luciferase complementation, luminescence, 4 h. inhibition, % at 4 µM. actives 0.78% (n = 360,000);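 active means inhibition above the mean inhibition across every tested compound plus 3 SD, cut at about 22% in these data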;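 further: 0% = DMSO only wells and the 100% control is not disclosed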
Target sequence (Q00G26 whole entry, looked up): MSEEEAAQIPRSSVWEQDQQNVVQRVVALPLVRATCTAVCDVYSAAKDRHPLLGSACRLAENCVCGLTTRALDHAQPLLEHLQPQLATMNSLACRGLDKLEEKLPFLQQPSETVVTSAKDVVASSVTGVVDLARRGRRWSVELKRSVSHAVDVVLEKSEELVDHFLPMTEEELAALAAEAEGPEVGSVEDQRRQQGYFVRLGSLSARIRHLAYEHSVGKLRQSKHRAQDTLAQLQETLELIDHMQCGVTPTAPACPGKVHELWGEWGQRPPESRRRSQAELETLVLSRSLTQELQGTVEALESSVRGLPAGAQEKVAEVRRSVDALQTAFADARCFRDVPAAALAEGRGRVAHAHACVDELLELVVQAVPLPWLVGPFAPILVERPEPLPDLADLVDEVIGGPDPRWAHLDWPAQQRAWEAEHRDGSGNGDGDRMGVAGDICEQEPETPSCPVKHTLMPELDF
Target sequence (Q8WTS1 whole entry, looked up): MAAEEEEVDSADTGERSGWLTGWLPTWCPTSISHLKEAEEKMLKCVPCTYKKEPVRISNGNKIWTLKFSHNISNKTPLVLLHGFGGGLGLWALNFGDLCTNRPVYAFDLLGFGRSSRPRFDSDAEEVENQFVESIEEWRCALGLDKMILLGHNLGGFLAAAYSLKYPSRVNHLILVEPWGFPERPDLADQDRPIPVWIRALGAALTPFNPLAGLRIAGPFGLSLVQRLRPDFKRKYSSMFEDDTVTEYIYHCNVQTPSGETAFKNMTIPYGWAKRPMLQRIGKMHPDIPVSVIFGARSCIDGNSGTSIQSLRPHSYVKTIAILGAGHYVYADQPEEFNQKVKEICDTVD
A3A deaminase = human APOBEC3A DNA deaminase inhibition; recombinant A3A, FAM/TAMRA ssDNA deamination fluorescence; actives 0.41% (n = 330,000); inhibition, % at 20 µM;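 active means at least 40% inhibition at 20 µM here, with at most 30% in a related deaminase screen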;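 further: plate controls were A3A with DMSO for no effect and wells lacking A3A enzyme for full effect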
FN deposition inh = fibronectin deposition inhibition | inhibition, % at 12.6 µM | AH1F fibroblasts, Alexa488-fibronectin deposition fluorescence, overnight | AID 743247 | actives 0.086% (n = 350,000);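 active means mean inhibition across replicates of 30% or more, regardless of how many single replicates reach that level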;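 further: positive control wells lacked labelled fibronectin entirely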
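Assay system: AH1F fibroblast monolayer, labelled fibronectin deposition. Amount: 10000 cells per well. Also added: labelled fibronectin 24 nM. Compound: single-point pinned compound. Incubation: cell attachment 1 h, compound and FN exposure overnight. Detection: fluorescence after three HBSS washes, excitation 485 nm, emission 525 nm. Read-out: inhibition of fibronectin deposition signal.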
APOBEC3G inh = blocks human APOBEC3G single-stranded DNA deamination | Q9HC16 | recombinant A3G, ssDNA deamination FAM/TAMRA fluorescence | inhibition, % at 20 µM | actives 0.28% (n = 330,000) | AID 493012;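 active means inhibition of at least 40% at 20 µM, with no more than 30% in the related APOBEC3A deaminase screen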;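 further: plate controls were DMSO wells with A3G for no effect and wells lacking A3G enzyme for full effect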
A3A conf = confirmation of human APOBEC3A DNA deaminase inhibitors. shares compounds with A3A deaminase. actives 63% (n = 1,400). inhibition, % at 20 µM. AID 493151. recombinant A3A, ssDNA deaminase UDG fluorescence assay;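 active means inhibition reaching a set limit, 80% of the first screen's cutoff, at 20 µM in any replicate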;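 further: plate controls were DMSO wells with A3A for no effect and wells lacking A3A enzyme for full effect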
UDG A3A counter = counter-screen for APOBEC3A inhibitors: UDG; shares compounds with A3A deaminase; UDG counterscreen, FAM/TAMRA uracil oligo fluorescence; inhibition, % at 20 µM; 1,000 tested, under 10 active; AID 504714; call rule not given here
The depositor's hits bear a star; / = no result given. Rows were chosen to be rich in hits. Some 1.2% of all compounds tested hit in one or more screens of this group.

SMILES	ABHD5 PLIN5 PPI	A3A deaminase	FN deposition inh	APOBEC3G inh	A3A conf	UDG A3A counter
O=C1Cc2ccccc2Sc2cc(OCCCN3CCCCC3)ccc21	7.5	1.8	/	-8.4	/	/
Cc1cc(Br)cn2c(Cc3ccccc3)c(-c3cccc(Cl)c3)nc12	-3.0	/	5.2	/	/	/
COc1ccc(/C=N/n2c(-c3ccccc3)n[nH]c2=S)cc1	-0.7	-4.2	-11.1	27.5	/	/
C[C@H]1CN([C@@H](C)CO)C(=O)c2cc(-c3ccncc3)cnc2O[C@H]1CN(C)C(=O)c1ccc(F)cc1	/	/	-0.7	/	/	/
O=C(NC1CCCCC1)N1CC2(C1)[C@H](c1ccccc1)[C@H](CO)N2CC1CCCC1	/	/	3.1	/	/	/
CN(C)C(=O)c1ccc(Nc2nc(-c3cccs3)nc3ccccc23)cc1	0.9	43.0*	10.0	-5.0	12.7	-2.9
O=C(CN1CCN(C2CCCCC2)CC1)c1c[nH]c2ccccc12	8.4	51.2*	-16.7	27.3	20.2	/
O=C(O)c1cc2nc(-c3cccs3)cc(C(F)(F)F)n2n1	4.2	74.4*	3.0	-11.6	49.6*	-3.5
O=C(Cc1noc2ccccc12)Nc1ccc2ccccc2c1	-3.4	46.8*	-5.4	-3.8	-33.4	8.0
C[C@@H]1CN([C@@H](C)CO)C(=O)c2ccccc2-c2ccccc2CO[C@@H]1CN(C)C(=O)[C@H]1CCCN1C	/	/	11.1	/	/	/
O=[N+]([O-])c1c(NCCCO)cc(Sc2ccc(Cl)cc2)c2nonc12	6.0	/	5.8	/	/	/
O=C(NCc1ccc2c(c1)OCO2)c1cc2ncc(Br)cn2n1	-2.5	92.7*	/	10.4	82.7*	-1.1
Cc1cccc(NC(=O)CNC(=O)Cn2ncc(Cl)c(Cl)c2=O)c1C	11.7	49.0*	/	19.9	38.2*	2.2
O=C(NCCCO)c1cc([N+](=O)[O-])cc2c1C=Cc1ccccc1O2	4.8	46.8*	-2.7	5.9	20.3	/
CC(=O)N1C[C@@H]2C(c3ccc(Br)cc3)[C@H](C1)N2Cc1ccc(F)cc1 (some centres not stated)	/	/	-1.6	/	/	/
Cn1c(=Nc2ccc(N3CCOCC3)cc2)ccc2ccccc21	3.7	54.3*	/	20.3	20.9	/
COc1ccc(C(=O)Nc2ccc3c(c2)C(=O)N(C)C[C@H](OC)[C@@H](C)CN(C(C)=O)[C@H](C)CO3)cc1	/	/	2.9	/	/	/
CC(C)NC(=O)N(C)C[C@@H]1Oc2ccc(N(C)C)cc2CC(=O)N(C)C[C@H]1C	/	/	-0.3	/	/	/
O=C(O)c1ccc(COc2ccc(/C=N/NC(=O)c3cccs3)cc2)cc1	5.1	51.3*	/	16.6	4.3	/
COc1ccc(C(C)NC(=O)c2ccc(Cl)cc2)cc1OC (configuration not stated)	-1.7	1.7	2.1	-3.3	/	/
O=C(C[C@H]1CC[C@@H]2[C@H](COC[C@@H](O)CN2CC2CCCC2)O1)NCC1CC1	/	/	-15.6	/	/	/
CC1(C)O[C@@H]2[C@H](O1)[C@@H](COS(=O)(=O)O)O[C@H]2n1cnc2c(N)ncnc21	/	0.3	/	-1.0	/	/
O=C(O)C1C2C=CC(C2)C1C(=O)N1CCN(C/C=C/c2ccccc2)CC1 (configuration not stated)	5.7	46.9*	/	0.5	1.4	/
C[C@@H]1CCc2cnnn2COC[C@H](Cc2ccccc2)NC1=O	/	/	-0.8	/	/	/
N#C[C@H]1[C@@H](c2ccccc2C2=CCCCC2)[C@@H](CO)N1C(=O)C1CCOCC1	/	/	0.8	/	/	/
SMILES	ABHD5 PLIN5 PPI	A3A deaminase	FN deposition inh	APOBEC3G inh	A3A conf	UDG A3A counter
CC(=O)OC(C[N+]1(C)CCCCCC1)c1ccccc1 (configuration not stated)	-7.0	78.8*	2.5	14.1	69.3*	-2.1
O=C(COC(=O)/C=C/c1ccco1)Nc1ncc(C(F)(F)F)cc1Cl	3.5	51.1*	4.5	15.5	50.4*	2.6
COCCN(C(=O)COC(=O)CNC(=O)c1cccs1)c1c(N)n(Cc2ccccc2)c(=O)[nH]c1=O	-2.4	52.8*	1.1	9.4	50.3*	-3.1
COc1cc(OC)c2ccc(=O)oc2c1C(CC(=O)N1CCOCC1)c1ccc(N(C)C)cc1 (configuration not stated)	-1.6	34.3	31.4*	-8.1	/	/
CCOC(=O)C1=C(C)c2ccccc2N(C(=O)OC)C1(C)C(=O)OCC (configuration not stated)	30.4*	2.8	-1.7	11.6	/	/
COC(=O)C[C@H]1CC[C@@H]2[C@@H](COc3ccc(NC(=O)Nc4cccc(C#N)c4)cc3C(=O)N2C)O1	/	/	-4.6	/	/	/
CCc1noc(C)c1C(=O)N1CCN(S(=O)(=O)c2ccc(C(C)=O)cc2)CC1	-8.5	40.0*	5.0	0.9	-1.8	/
CN(C)Cc1ccccc1Sc1cccc2ccccc12	5.1	/	0.5	/	/	/
Cc1cccc(-c2n[nH]c(=S)n2/N=C/c2ccc(C)o2)c1	-8.0	-5.2	-4.3	32.7	/	/
